Drawing on PubChem BioAssay, this text covers viability, differential viability (reversal) and inhibition for 18 compounds.

Each structure is given as a SMILES string. Active and inactive are the calls of the source.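 Rule for the calls, unless noted: active = viability at or under a set limit in both replicates, limit being median viability minus 3 SD (cut at about 48% in these data, passing the limit was not always enough); inconclusive = at or under the limit in just one replicate; inactive = at or above the limit in both replicates.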

The nature of test [1]: reduced viability of SK-BR-3 breast cancer cells – cell-based, 24 h, human, pilot screen (AID 572;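 active = viability at or below 10% of carrier control in both of two separate runs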;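 note: compound exposure lasted between 18 and 24 h rather than exactly 24 h; 100% = carrier-treated control wells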). The conditions noted are these: SK-BR-3 viability, CellTiter-Glo luminescence, at 10 µM, stronger effect = lower value. On the technique in general: In ATP-based viability assays light output follows the ATP content of the culture.
Test [2] is described as follows: HUVEC growth inhibition – cell-based, human, primary screen (AID 575;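 active = viability at or below 30% in both replicate assays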;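 note: 100% = median of untreated cell wells with 0.1% DMSO on each plate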). The conditions noted are these: HUVEC proliferation, CellTiter-Glo luminescence, 72 h; at 10 µM; stronger effect = lower value. The method, boiled down:
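Test system: HUVEC primary cells. Quantity: 1250 endothelial cells in each well. Dosing: single-point 10 µM, DMSO 0.1% final. Incubation: 72 h treatment at 37 °C. Measured by: CTG luminescence. Control set: DMSO cell controls and MePR drug controls. Plate: collagen-coated 384-well format.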

Test [3] can be described thus: H69AR cell proliferation blockers – human, duplicate replicates, primary screen (AID 580).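 Note: 100% = mean luminescence of untreated wells and 0% = no signal.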 The conditions noted are these: H69AR lung tumor cells viability, ATP luminescence, 72 h; at 10 µM; stronger effect = lower value.
The nature of test [4]: MRP1 drug-resistance reversers in H69AR cells – cell-based, doxorubicin co-treatment, pilot screen (AID 601;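 active = viability loss from added drug above about 55%, and viability with drug at most 40%, in both replicates, limit read from the data, passing the limit was not always enough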). The conditions noted are these: CellTiter-Glo, 72 h, at 10 µM; for differential viability (reversal): stronger effect = higher value.
Test [5] in a line: yeast transport mutant growth inhibition pilot in 384-well plates, post-Golgi transport modulator project (AID 636; in the data active = inhibition above about 31%). The conditions noted are these: absorbance 615 nm, about 18 h, stronger effect = higher value.
The nature of test [6]: growth suppression of yeast trafficking mutant, preliminary HTS, modulators of trafficking downstream of Golgi apparatus project, 1536-format plate, OD 615 nm (AID 637; in the data active = inhibition above about 30%). The conditions noted are these: yeast transport mutant growth, absorbance 615 nm, 18 h; stronger effect = higher value.
Setting [7] is: H69AR cells + 2 uM doxorubicin, measured here: viability with 2 uM doxorubicin, stronger effect = lower value.
Where [8] appears, read: H69AR cells, compound alone cytotoxicity.

By viability is commonly meant a read-out of living cells in per cent, often relative to untreated cells. The term inhibition denotes the relative decrease from the control value, in per cent. As for `O=S(=O)(Nn1cnnc1)c1ccccc1Cl`, the viability in test [1] is 84% (inactive); in test [2] it was 109% (inactive); in test [3], 89.3% (inactive); in test [4] (setting [7]) it was 92.7%; in test [4] (setting [8]) it was 89.3%. Besides, in test [4] (H69AR cells + 2 uM doxorubicin), the differential viability (reversal) was -3.4% (inactive). Besides, the inhibition in test [5] was 4% (inactive); in test [6] it was 7.09% (inactive).
As to `Cc1cccc(NC(=O)c2ccc(S(=O)(=O)N(C)C)cc2)n1`, the viability in test [1] is 112% (inactive); in test [2], 96.1% (inactive); in test [3], 94.2% (inactive); in test [4] (setting [7]), 91.4%; in test [4] (setting [8]), 94.2%. Further, in test [4] (H69AR cells + 2 uM doxorubicin), the differential viability (reversal) is 2.72% (inactive). In addition, the inhibition in test [5] was -0.8% (inactive); in test [6], 2.73% (inactive).
With `C=CCn1c(SCC(=O)Nc2ccccc2OC)nnc1-c1ccccn1`, the viability is 84% (inactive) in test [1]; 92.4% (inactive) in test [2]; 27.6% (active) in test [3]; 65.9% in test [4] (setting [7]); 27.6% in test [4] (setting [8]). The differential viability (reversal) in test [4] (H69AR cells + 2 uM doxorubicin) was -38.3% (inactive). For the same compound, the figures for the inhibition in test [5] and in test [6] were -3.78% (inactive) and -4.36% (inactive), respectively.
`O=C(Nc1ccccc1C(=O)N1CCOCC1)c1cccc(S(=O)(=O)N2CCCC2)c1`: the viability in test [1] was 112% (inactive); in test [2], 92.3% (inactive); in test [3], 88.2% (inactive); in test [4] (setting [7]) it was 89.3%; in test [4] (setting [8]), 88.2%. In addition, the differential viability (reversal) in test [4] (H69AR cells + 2 uM doxorubicin) was -1.19% (inactive). Further, the values for the inhibition in test [5] and in test [6] were -2.08% (inactive) and 0.49% (inactive), respectively.
On to `O=C(Nc1ccc(N2CCOCC2)c(Cl)c1)c1ccc(Br)o1`, for which the viability in test [1] is 91% (inactive); in test [2], 65.5% (inactive); in test [3], 20% (active); in test [4] (setting [7]), 32.4%; in test [4] (setting [8]), 20%. For the same compound, in test [4] (H69AR cells + 2 uM doxorubicin), the differential viability (reversal) was -12.4% (inactive). Moreover, the inhibition in test [5] was -3.7% (inactive); in test [6], 5.81% (inactive).
Take `Cc1ccc2cc(C(c3nnnn3C3CCCC3)N3CCN(c4ccc(F)cc4)CC3)c(=O)[nH]c2c1` (centres undefined): the viability in test [1] is 93% (inactive); in test [2], 101% (inactive); in test [3], 67.6% (inactive); in test [4] (setting [7]), 59.6%; in test [4] (setting [8]) it was 67.6%. Further, the differential viability (reversal) in test [4] (H69AR cells + 2 uM doxorubicin) is 8.08% (inactive). The figures for the inhibition in test [5] and in test [6] were -5.6% (inactive) and 1.27% (inactive), respectively.
Regarding `COc1ccc(OC)c(NS(=O)(=O)Cc2ccccc2)c1`, the viability in test [1] was 63% (inactive); in test [2], 102% (inactive); in test [3], 97.5% (inactive); in test [4] (setting [7]) it was 112%; in test [4] (setting [8]), 97.5%. Also, in test [4] (H69AR cells + 2 uM doxorubicin), the differential viability (reversal) was -14.4% (inactive). The inhibition in test [5] was -7.81% (inactive); in test [6], 1.64% (inactive).
As to `CC(=O)OC1CSc2nc3ccccc3n2C1` (centres undefined), the viability in test [1] is 84% (inactive); in test [2], 111% (inactive); in test [3], 93.4% (inactive); in test [4] (setting [7]), 85.9%; in test [4] (setting [8]), 93.4%. Further, the differential viability (reversal) in test [4] (H69AR cells + 2 uM doxorubicin) is 7.46% (inactive). For the same compound, the inhibition in test [5] is -8.11% (inactive); in test [6], 3.45% (inactive).
Regarding `Cc1ccc(-n2c(C)cc3c2CCCC3=O)cc1`, the viability is 113% (inactive) in test [1]; 112% (inactive) in test [2]; 93.3% (inactive) in test [3]; 94.1% in test [4] (setting [7]); 93.3% in test [4] (setting [8]). In addition, the differential viability (reversal) in test [4] (H69AR cells + 2 uM doxorubicin) was -0.79% (inactive). Moreover, the inhibition in test [5] is -9.07% (inactive); in test [6], -3.09% (inactive).
With `Cc1cc2ccccc2c(=O)n1CC(=O)N(C)c1ccc(F)cc1`, the viability in test [1] is 102% (inactive); in test [2], 84.2% (inactive); in test [3] it was 102% (inactive); in test [4] (setting [7]), 98.9%; in test [4] (setting [8]), 102%. Further, in test [4] (H69AR cells + 2 uM doxorubicin), the differential viability (reversal) was 2.95% (inactive). For the same compound, the inhibition is -2.3% (inactive) in test [5] and -2.73% (inactive) in test [6].
`CC1CCCCN1C(=O)Cn1nnc(-c2cccnc2)n1` (centres undefined): the viability in test [1] was 92% (inactive); in test [2] it was 97.2% (inactive); in test [3], 103% (inactive); in test [4] (setting [7]), 94.6%; in test [4] (setting [8]) it was 103%. In addition, the differential viability (reversal) in test [4] (H69AR cells + 2 uM doxorubicin) was 8.68% (inactive). For the same compound, the inhibition in test [5] was -7.81% (inactive); in test [6], -1.13% (inactive).
As to `COC(=O)CCN(C(=O)c1ccc2c(c1)OCO2)c1ccccn1`, the viability in test [1] is 96% (inactive); in test [2], 93.6% (inactive); in test [3] it was 98.5% (inactive); in test [4] (setting [7]), 90.7%; in test [4] (setting [8]), 98.5%. For the same compound, the differential viability (reversal) in test [4] (H69AR cells + 2 uM doxorubicin) was 7.88% (inactive). Besides, the inhibition is -8.22% (inactive) in test [5] and 0.55% (inactive) in test [6].
For the compound `CCOCCCNC(=O)C1CC(=O)N(C2CCCC2)C1` (centres undefined), the viability was 98% (inactive) in test [1]; 97.7% (inactive) in test [2]; 94.6% (inactive) in test [3]; 90.5% in test [4] (setting [7]); 94.6% in test [4] (setting [8]). Besides, in test [4] (H69AR cells + 2 uM doxorubicin), the differential viability (reversal) is 4.13% (inactive). For the same compound, the inhibition in test [5] was -0.91% (inactive); in test [6], 1.15% (inactive).
On to `Cc1ccc(NC(=O)CSc2nnc(-c3ccc(S(=O)(=O)N4CCOCC4)cc3)n2C)cc1`, for which the viability in test [1] was 102% (inactive); in test [2], 104% (inactive); in test [3], 98.4% (inactive); in test [4] (setting [7]), 94.6%; in test [4] (setting [8]), 98.4%. In addition, the differential viability (reversal) in test [4] (H69AR cells + 2 uM doxorubicin) is 3.83% (inactive). Also, the inhibition in test [5] was -3.33% (inactive); in test [6] it was -1.64% (inactive).
Regarding `O=C(CN(C1CCCCC1)S(=O)(=O)c1ccccc1)NCc1cccnc1`, the viability was 83% (inactive) in test [1]; 103% (inactive) in test [2]; 96% (inactive) in test [3]; 92.6% in test [4] (setting [7]); 96% in test [4] (setting [8]). In addition, in test [4] (H69AR cells + 2 uM doxorubicin), the differential viability (reversal) was 3.4% (inactive). The results for the inhibition in test [5] and in test [6] were -6.76% (inactive) and -0.55% (inactive), respectively.
Consider `Cc1ccccc1C(=O)NC1CCN(Cc2nnnn2CCc2ccccc2)CC1`, for which the viability in test [1] is 124% (inactive); in test [2], 112% (inactive); in test [3], 86.8% (inactive); in test [4] (setting [7]), 91.3%; in test [4] (setting [8]) it was 86.8%. Besides, the differential viability (reversal) in test [4] (H69AR cells + 2 uM doxorubicin) is -4.45% (inactive). Further, the values for the inhibition in test [5] and in test [6] were -5.19% (inactive) and 7.05% (inactive), respectively.
Turning to `Cc1cc(C)nc(SCCS(=O)Cc2ccc(Cl)cc2)n1` (centres undefined), the viability is 102% (inactive) in test [1]; 99.4% (inactive) in test [2]; 96.2% (inactive) in test [3]; 91.5% in test [4] (setting [7]); 96.2% in test [4] (setting [8]). Further, the differential viability (reversal) in test [4] (H69AR cells + 2 uM doxorubicin) is 4.69% (inactive). In addition, the inhibition is -2.34% (inactive) in test [5] and -3.11% (inactive) in test [6].
`CC1=NS(=O)(=O)c2cc(Cl)ccc2N1`: the viability in test [1] was 119% (inactive); in test [2], 89.4% (inactive); in test [3], 94.4% (inactive); in test [4] (setting [7]), 87.1%; in test [4] (setting [8]), 94.4%. Further, in test [4] (H69AR cells + 2 uM doxorubicin), the differential viability (reversal) was 7.28% (inactive). In addition, the inhibition is -1.17% (inactive) in test [5] and 4.67% (inactive) in test [6].
